Data as given in ChEMBL document CHEMBL1152936, “Human sialidase inhibitors: design, synthesis, and biological evaluation of 4-acetamido-5-acylamido-2-fluoro benzoic acids” (Bioorg Med Chem, 2009).
Calls of active or inactive are those of the source. No cut-off for these calls is given here.

How the values were obtained:
[1] = biological target: Sialidase-1 (Homo sapiens) (UniProt Q99519); test: Inhibition of human NEU1 transiently transfected in HEK293 cells at 1 mM by fluorimetric analysis; format: cell-based
Procedure, shortened: (§1)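 Enzyme source was the crude supernatant of homogenates from HEK-293 cells transiently transfected with a full-length human sialidase cDNA plasmid. The reaction contained 10–20 nmol substrate (4MU-Neu5Ac) as bound sialic acid, 0.2 mg BSA, sodium acetate pH 4.6 and 0.2 mg Triton X-100. It was incubated at 37 °C for 10–30 min, and released sialic acid was quantified. Inhibitors were tested at 1 mM and reported as percent inhibition.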

[2] = biological target: T1, Sialidase-4 (Homo sapiens) (UniProt Q8WWR8); test: Inhibition of human NEU4 transiently transfected in HEK293 cells at 1 mM by fluorimetric analysis; format: cell-based; procedure, shortened: as §1
T1 sequence (whole entry): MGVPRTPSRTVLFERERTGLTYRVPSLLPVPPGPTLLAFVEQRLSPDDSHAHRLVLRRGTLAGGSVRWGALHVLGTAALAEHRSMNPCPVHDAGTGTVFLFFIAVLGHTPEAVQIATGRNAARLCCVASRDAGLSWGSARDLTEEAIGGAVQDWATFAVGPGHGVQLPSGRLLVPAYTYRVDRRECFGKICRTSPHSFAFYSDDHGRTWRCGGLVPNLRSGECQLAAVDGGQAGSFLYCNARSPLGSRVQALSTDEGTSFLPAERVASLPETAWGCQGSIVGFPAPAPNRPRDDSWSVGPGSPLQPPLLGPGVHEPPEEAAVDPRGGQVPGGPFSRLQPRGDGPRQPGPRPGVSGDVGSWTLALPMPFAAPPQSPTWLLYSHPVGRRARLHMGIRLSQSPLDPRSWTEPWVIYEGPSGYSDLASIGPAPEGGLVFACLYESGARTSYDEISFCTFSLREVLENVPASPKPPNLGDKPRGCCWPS

[3] = biological target: T2, Sialidase-3 (Homo sapiens) (UniProt Q9UQ49); test: Inhibition of human NEU3 transiently transfected in HEK293 cells at 1 mM by fluorimetric analysis; format: cell-based; procedure, shortened: as §1
T2 sequence (whole entry): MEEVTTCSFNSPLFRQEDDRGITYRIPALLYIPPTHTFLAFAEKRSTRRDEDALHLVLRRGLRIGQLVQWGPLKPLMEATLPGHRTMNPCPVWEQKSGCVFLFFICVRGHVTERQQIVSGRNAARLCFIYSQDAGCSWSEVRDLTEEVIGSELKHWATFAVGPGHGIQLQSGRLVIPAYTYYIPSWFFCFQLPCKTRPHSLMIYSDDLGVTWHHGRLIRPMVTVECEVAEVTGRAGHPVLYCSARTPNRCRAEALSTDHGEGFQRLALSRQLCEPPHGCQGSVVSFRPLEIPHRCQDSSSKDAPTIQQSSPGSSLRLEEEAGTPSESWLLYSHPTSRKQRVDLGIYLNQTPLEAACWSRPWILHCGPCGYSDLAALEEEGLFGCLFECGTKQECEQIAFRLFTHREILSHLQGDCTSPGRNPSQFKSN

Sialidase-3 [4] = biological target: T3, Sialidase-3 (Homo sapiens, UniProt Q9UQ49); test: Inhibition of human NEU3 transiently transfected in HEK293 cells by fluorimetric analysis; format: cell-based
T3 sequence (Q9UQ49 whole entry): T2 sequence (whole entry)
Procedure, shortened: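 The sialidase was the crude supernatant of homogenized HEK-293 cells transiently transfected with full-length human NEU3 cDNA. The mixture held 10–20 nmol 4MU-Neu5Ac as bound sialic acid, 0.2 mg BSA, sodium acetate pH 4.6 and 0.2 mg Triton X-100, run at 37 °C for 10–30 min. Released sialic acid was measured, and IC50 came from nonlinear regression of concentration–inhibition curves.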

Sialidase-3 [5] = biological target: T3, Sialidase-3; test: Inhibition of human NEU3 transiently transfected in HEK293T cells by fluorimetric high-performance liquid chromatography; format: cell-based, HEK-293T
Procedure, shortened: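 Crude supernatant of homogenates from HEK-293 cells transiently transfected with full-length human sialidase cDNA. Reaction: 10–20 nmol substrate as bound sialic acid, 0.2 mg BSA, sodium acetate pH 4.6, 0.2 mg Triton X-100.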

Sialidase-4 = biological target: T4, Sialidase-4 (Homo sapiens, UniProt Q8WWR8); test: Inhibition of human NEU4 transiently transfected in HEK293 cells by fluorimetric analysis
T4 sequence (Q8WWR8 whole entry): T1 sequence (whole entry)

inhibition [1]	inhibition [2]	inhibition [3]	IC50 (Sialidase-3 [4])	IC50 (Sialidase-3 [5])	IC50 (Sialidase-4)	Structure (SMILES)
inactive	10%	8%	–	–	–	CC(=O)Nc1cc(F)c(C(=O)O)cc1NC(=O)c1ccc2ccccc2c1
inactive	< 5%	inactive	–	–	–	CCC(CC)C(=O)Nc1cc(C(=O)O)c(F)cc1NC(C)=O
inactive	< 5%	inactive	–	–	–	CC(=O)Nc1cc(F)c(C(=O)O)cc1NC(=O)C(C)(C)C
inactive	inactive	inactive	–	–	–	CCC(C)C(=O)Nc1cc(C(=O)O)c(F)cc1NC(C)=O (stereo unspecified)
inactive	inactive	inactive	–	–	–	CC(=O)Nc1cc(F)c(C(=O)O)cc1NC(=O)C1CC1
inactive	8%	23%	> 2000 µM	–	–	CC(=O)Nc1cc(F)c(C(=O)O)cc1NC(C)=O
inactive	11%	inactive	–	–	–	CC(=O)Nc1cc(F)c(C(=O)O)cc1NC(=O)C(C)C
inactive	< 5%	inactive	–	–	–	CCCC(=O)Nc1cc(C(=O)O)c(F)cc1NC(C)=O
inactive	inactive	inactive	–	–	–	CC(=O)Nc1cc(F)c(C(=O)O)cc1NC(=O)c1ccccc1
inactive	inactive	inactive	–	–	–	CC(=O)Nc1cc(F)c(C(=O)O)cc1NC(=O)C1CCCC1
–	–	–	–	60 µM	–	CC(=O)N[C@H]1[C@H]([C@H](O)[C@H](O)CO)OC(C(=O)O)=C[C@@H]1O [NEU5AC2EN]
inactive	–	–	≥ 5000 µM	–	≥ 5000 µM	CC(=O)Nc1cc(F)c(C(=O)O)cc1NC(=O)c1ccc(-c2ccccc2)cc1
inactive	< 5%	13%	–	–	–	CCCCC(=O)Nc1cc(C(=O)O)c(F)cc1NC(C)=O
inactive	6%	inactive	–	–	–	CC(=O)Nc1cc(F)c(C(=O)O)cc1NC(=O)C1CCCCC1
